Laboratory results reported in ChEMBL document CHEMBL3616437, “Thiazole compounds with activity against Cryptococcus gattii and Cryptococcus neoformans in vitro” (Eur J Med Chem, 2015).

Key:
Cryptococcus neoformans [1] = experiment: Antifungal activity against Cryptococcus neoformans CN31 assessed as reduction in cell viability at 3.9 uM after 6 to 72 hrs by MTT assay; type: functional
Cryptococcus neoformans [2] = experiment: Antifungal activity against Cryptococcus neoformans VM-MCMMPI assessed as reduction in cell viability at 3.9 uM after 6 to 72 hrs by MTT assay; type: functional
[3] = tested on: Cryptococcus gattii species complex; experiment: Antifungal activity against Cryptococcus gattii 1913ER assessed as reduction in cell viability at 3.9 uM after 6 to 72 hrs by MTT assay; type: functional, Cryptococcus bacillisporus
[4] = tested on: Cryptococcus gattii species complex; experiment: Antifungal activity against Cryptococcus gattii L28/02 assessed as reduction in cell viability at 3.9 uM after 6 to 72 hrs by MTT assay; type: functional, Cryptococcus bacillisporus
[5] = tested on: Cryptococcus gattii species complex; experiment: Antifungal activity against Cryptococcus gattii 23/10993 assessed as reduction in cell viability at 3.9 uM after 6 to 72 hrs by MTT assay; type: functional, Cryptococcus bacillisporus
[6] = tested on: Cryptococcus gattii species complex; experiment: Antifungal activity against Cryptococcus gattii ICB181 assessed as reduction in cell viability at 3.9 uM after 6 to 72 hrs by MTT assay; type: functional, Cryptococcus bacillisporus
Cryptococcus neoformans [7] = experiment: Antifungal activity against Cryptococcus neoformans 5396 assessed as reduction in cell viability at 3.9 uM after 6 to 72 hrs by MTT assay; type: functional
Cryptococcus neoformans [8] = experiment: Antifungal activity against Cryptococcus neoformans ATCC 62066 assessed as reduction in cell viability at 3.9 uM after 6 to 72 hrs by MTT assay; type: functional
Cryptococcus gattii = experiment: Antifungal activity against Cryptococcus gattii ATCC 24065 assessed as reduction in cell viability at 3.9 uM after 6 to 72 hrs by MTT assay
Cryptococcus neoformans [9] = experiment: Antifungal activity against Cryptococcus neoformans 28JF assessed as reduction in cell viability at 3.9 uM after 6 to 72 hrs by MTT assay; type: functional
[10] = Selectivity index, ratio of IC50 for C57BL/6 mouse peritoneal macrophages to MIC for Cryptococcus gattii ATCC 24065
Cryptococcus neoformans [11] = experiment: Antifungal activity against Cryptococcus neoformans 96806 assessed as reduction in cell viability at 3.9 uM after 6 to 72 hrs by MTT assay; type: functional
[12] = tested on: Cryptococcus gattii species complex; experiment: Antifungal activity against Cryptococcus gattii 135L/03 assessed as reduction in cell viability at 3.9 uM after 6 to 72 hrs by MTT assay; type: functional, Cryptococcus bacillisporus
Cryptococcus neoformans [13] = experiment: Antifungal activity against Cryptococcus neoformans ATCC 24067 assessed as reduction in cell viability at 3.9 uM after 6 to 72 hrs by MTT assay; type: functional
[14] = tested on: Cryptococcus gattii species complex; experiment: Antifungal activity against Cryptococcus gattii 547/OTTI-97-PI-10 assessed as reduction in cell viability at 3.9 uM after 6 to 72 hrs by MTT assay; type: functional, Cryptococcus bacillisporus
[15] = tested on: Cryptococcus bacillisporus; experiment: Antifungal activity against Cryptococcus gattii ATCC 32608 assessed as reduction in cell viability at 3.9 uM after 6 to 72 hrs by MTT assay; type: functional
[16] = tested on: Cryptococcus gattii species complex; experiment: Antifungal activity against Cryptococcus gattii L28/02 assessed as reduction in cell viability at 1.9 uM after 6 to 72 hrs by MTT assay; type: functional, Cryptococcus bacillisporus
[17] = tested on: Cryptococcus gattii species complex; experiment: Antifungal activity against Cryptococcus gattii 23/10993 assessed as reduction in cell viability at 1.9 uM after 6 to 72 hrs by MTT assay; type: functional, Cryptococcus bacillisporus
Cryptococcus neoformans [18] = experiment: Antifungal activity against Cryptococcus neoformans F10 assessed as reduction in cell viability at 1.9 uM after 6 to 72 hrs by MTT assay; type: functional
[19] = tested on: Cryptococcus gattii species complex; experiment: Antifungal activity against Cryptococcus gattii LMM818 assessed as reduction in cell viability at 1.9 uM after 6 to 72 hrs by MTT assay; type: functional, Cryptococcus bacillisporus
[20] = tested on: Cryptococcus bacillisporus; experiment: Antifungal activity against Cryptococcus gattii ATCC 32608 assessed as reduction in cell viability after at 1.9 uM 6 to 72 hrs by MTT assay; type: functional
[21] = tested on: Cryptococcus gattii species complex; experiment: Antifungal activity against Cryptococcus gattii L24/01 assessed as reduction in cell viability at 1.9 uM after 6 to 72 hrs by MTT assay; type: functional, Cryptococcus bacillisporus
[22] = tested on: Cryptococcus gattii species complex; experiment: Antifungal activity against Cryptococcus gattii 1913ER assessed as reduction in cell viability at 1.9 uM after 6 to 72 hrs by MTT assay; type: functional, Cryptococcus bacillisporus
Cryptococcus neoformans [23] = experiment: Antifungal activity against Cryptococcus gattii ATCC 24065 assessed as reduction in cell viability at 1.9 uM after 6 to 72 hrs by MTT assay; type: functional, Cryptococcus bacillisporus
[24] = tested on: Cryptococcus gattii species complex; experiment: Antifungal activity against Cryptococcus gattii 547/OTTI-97-PI-10 assessed as reduction in cell viability at 1.9 uM after 6 to 72 hrs by MTT assay; type: functional, Cryptococcus bacillisporus
Cryptococcus neoformans [25] = experiment: Antifungal activity against Cryptococcus neoformans ATCC 24067 assessed as reduction in cell viability at 0.12 uM after 6 to 72 hrs by MTT assay; type: functional
Cryptococcus neoformans [26] = experiment: Antifungal activity against Cryptococcus neoformans WP assessed as reduction in cell viability at 0.12 uM after 6 to 72 hrs by MTT assay; type: functional
[27] = tested on: Cryptococcus gattii species complex; experiment: Antifungal activity against Cryptococcus gattii ICB181 assessed as reduction in cell viability at 0.12 uM after 6 to 72 hrs by MTT assay; type: functional, Cryptococcus bacillisporus
[28] = tested on: Cryptococcus gattii species complex; experiment: Antifungal activity against Cryptococcus gattii L27/01 assessed as reduction in cell viability at 0.12 uM after 6 to 72 hrs by MTT assay; type: functional, Cryptococcus bacillisporus
Cryptococcus neoformans [29] = experiment: Post-antifungal activity against Cryptococcus neoformans CN31 assessed as organism required time to achieve cell population of 10^4 cells/ml at 0.9 uM treated for 1 hr by MTT assay in presence of 0.05 uM amphotericin B; type: functional
Cryptococcus neoformans [30] = experiment: Antifungal activity against Cryptococcus neoformans ATCC 62066 assessed as reduction in cell viability at 0.9 uM after 6 to 72 hrs by MTT assay; type: functional
[31] = tested on: Cryptococcus gattii species complex; experiment: Post-antifungal activity against Cryptococcus gattii L27/01 assessed as organism required time to achieve cell population of 10^4 cells/ml at 0.45 uM treated for 1 hr by MTT assay; type: functional, Cryptococcus bacillisporus
Cryptococcus neoformans [32] = experiment: Antifungal activity against Cryptococcus neoformans VM-MCMMPI assessed as reduction in cell viability at 0.9 uM after 6 to 72 hrs by MTT assay; type: functional
Cryptococcus neoformans [33] = experiment: Antifungal activity against Cryptococcus neoformans 5396 assessed as reduction in cell viability at 0.9 uM after 6 to 72 hrs by MTT assay; type: functional
Cryptococcus neoformans [34] = experiment: Antifungal activity against Cryptococcus neoformans ATCC 24067 assessed as reduction in cell viability at 0.9 uM after 6 to 72 hrs by MTT assay; type: functional
Cryptococcus neoformans [35] = experiment: Antifungal activity against Cryptococcus neoformans ATCC 62066 assessed as reduction in cell viability at 26 uM after 6 to 72 hrs by MTT assay; type: functional
Procedure, shortened: (§1)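 Time-kill setup: colonies from two 48 h, 35°C SDA passages were suspended in saline to 70% transmittance at 530 nm. They were then diluted to 1-5 x10^3 cells/mL in RPMI with L-glutamine buffered to pH 7.0 with 0.165 M MOPS. Plates were incubated at 35°C for 0-72 h, then MTT (5.0 mg/mL) was added for 3 h. After isopropanol, absorbance was read at 490 nm. Drug-free controls were included, results were confirmed by SDA colony counts, and assays were run in triplicate.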

[36] = tested on: Cryptococcus gattii species complex; experiment: Antifungal activity against Cryptococcus gattii L27/01 assessed as reduction in cell viability at 26 uM after 6 to 72 hrs by MTT assay; type: functional, Cryptococcus bacillisporus; procedure, shortened: as §1

Row | SMILES | Activity (Cryptococcus neoformans [1]) | Activity (Cryptococcus neoformans [2]) | Activity [3] | Activity [4] | Activity [5] | Activity [6] | Activity (Cryptococcus neoformans [7]) | Activity (Cryptococcus neoformans [8]) | Activity (Cryptococcus gattii) | Activity (Cryptococcus neoformans [9]) | Ratio [10] | Activity (Cryptococcus neoformans [11]) | Activity [12] | Activity (Cryptococcus neoformans [13]) | Activity [14] | Activity [15] | Activity [16] | Activity [17] | Activity [19] | Activity [20] | further results
1 | COc1ccc(-c2csc(N/N=C/C3CCCCC3)n2)cc1 | 80% | 80% | 80% | 80% | 80% | 80% | 80% | 80% | 80% | 80% | 25.64 | 80% | 80% | 80% | 80% | 80% | – | – | – | – | –
2 | C(=N\Nc1nc(-c2ccccc2)cs1)/C1CCCCC1 | – | – | – | – | – | – | – | – | – | – | – | – | – | – | – | – | 90% | 90% | 90% | 90% | Activity (Cryptococcus neoformans [18]): 90%; Activity [21]: 90%; Activity [22]: 90%; Activity (Cryptococcus neoformans [23]): 90%; Activity [24]: 90%
3 | c1ccc(-c2csc(NN=C3CCCC3)n2)cc1 | 80% | 80% | 80% | 80% | 80% | 80% | 80% | 80% | 80% | 80% | – | 80% | 80% | 80% | 80% | 80% | – | – | – | – | –
4 | C[C@@H]1[C@H](O)[C@@H](C)/C=C/C=C/C=C/C=C/C=C/C=C/C=C/[C@H](O[C@@H]2O[C@H](C)[C@@H](O)[C@H](N)[C@@H]2O)C[C@@H]2O[C@](O)(C[C@@H](O)C[C@@H](O)[C@H](O)CC[C@@H](O)C[C@@H](O)CC(=O)O[C@H]1C)C[C@H](O)[C@H]2C(=O)O [AMPHOTERICIN B] | – | – | – | – | – | – | – | – | – | – | – | – | – | – | – | – | – | – | – | – | Activity (Cryptococcus neoformans [25]): 90%; Activity (Cryptococcus neoformans [26]): 90%; Activity [27]: 90%; Activity [28]: 90%
5 | COc1ccc(-c2csc(N/N=C(\C)CCO)n2)cc1 | – | – | – | – | – | – | – | – | – | – | – | – | – | – | – | – | 90% | 90% | 90% | 90% | Time (Cryptococcus neoformans [29]): 2.1 h; Activity (Cryptococcus neoformans [30]): 90%; Time [31]: 1.7 h; Activity (Cryptococcus neoformans [32]): 90%; Activity (Cryptococcus neoformans [33]): 90%; Activity (Cryptococcus neoformans [34]): 90%; Activity [21]: 90%; Activity [22]: 90%; Activity (Cryptococcus neoformans [23]): 90%; Activity [24]: 90%
6 | OC(Cn1cncn1)(Cn1cncn1)c1ccc(F)cc1F [FLUCONAZOLE] | – | – | – | – | – | – | – | – | – | – | 7.87 | – | – | – | – | – | – | – | – | – | Activity (Cryptococcus neoformans [35]): 80%; Activity [36]: 80%
